ChEMBL document CHEMBL2163251, “Synthesis and pharmacological evaluation of indolinone derivatives as novel ghrelin receptor antagonists” (Bioorg Med Chem, 2012)
The source made the active and inactive calls. No cut-off for these calls is given here.

Experiments:
[1] = biological target: T1, Growth hormone secretagogue receptor type 1 (Homo sapiens, UniProt Q92847); assay: Antagonist activity at human GHSR1 expressed in CHO-CREluc cells after 4 hrs by Luciferase reporter assay; format: functional, cell-based
T1 sequence (Q92847 whole entry): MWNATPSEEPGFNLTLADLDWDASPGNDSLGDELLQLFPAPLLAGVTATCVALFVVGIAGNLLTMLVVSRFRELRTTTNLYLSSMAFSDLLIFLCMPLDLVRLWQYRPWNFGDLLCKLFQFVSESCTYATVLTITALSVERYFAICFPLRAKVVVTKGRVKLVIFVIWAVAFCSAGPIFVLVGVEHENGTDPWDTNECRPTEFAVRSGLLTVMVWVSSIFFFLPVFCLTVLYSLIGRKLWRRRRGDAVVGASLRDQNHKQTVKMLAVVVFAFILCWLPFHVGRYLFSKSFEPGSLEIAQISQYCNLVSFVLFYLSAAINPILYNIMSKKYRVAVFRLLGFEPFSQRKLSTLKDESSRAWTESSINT
How it was run: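 hGHSR1a stably cloned into CHO line carrying CRE-luciferase reporter (six CRE upstream of firefly luciferase). Cells plated in MEM with 10% dialysed FBS. Stimulation medium held 0.1 µM forskolin and 3 nM human ghrelin. Luciferase read by photon counting.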

[2] = biological target: T1, Growth hormone secretagogue receptor type 1; assay: Displacement of [125I]-ghrelin from human GHSR1 expressed in CHO-CREluc cells after 1 hr by scintillation counting; format: cell-based
How it was run: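 Crude membranes from CHO-CREluc-hGHSR1a cells were homogenized in TM buffer (10 mM Tris-HCl pH 7.4, 10 mM MgCl2) and spun at 40,000g. Incubated 1 h in TM buffer with 0.25% BSA and 10% dialysed FBS, 0.25 nM [125I] human ghrelin and increasing compound concentrations. Harvested on PEI-pretreated GF/B filters and washed with cold buffer. Bound radioactivity counted by scintillation.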

Mus musculus [3] = assay: Effect of glucose tolerance in fasted C57/BL6N mouse assessed as inhibition of glucose excursion at 30 mg/kg, po measured after 20 to 120 mins by IPGTT
Rattus norvegicus [4] = assay: Inhibition of ghrelin induced food intake in CD rat at 10 mg/kg, ip administered 30 mins prior to icv ghrelin challenge measured after 2 hrs; format: functional; conditions: route intraperitoneal
How it was run: (§1)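 Adult male CD rats (200–300 g) fitted with lateral-ventricle cannulae. Dosed 10 mg/kg ip 30 min before icv rat ghrelin (10 µg/rat in 15 µl) or saline. Cumulative food intake measured hourly for 4 h, n=6–7 per group.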

Hepatocyte = assay: Intrinsic clearance in human hepatocytes assessed per million cells at 5 uM; format: ADME, cell-based
[5] = Binding affinity at cannbinoids receptor at 10 uM
[6] = Binding affinity at adrenergic receptor at 10 uM
[7] = Binding affinity at serotonin receptor at 10 uM
Rattus norvegicus [8] = assay: Inhibition of ghrelin-induced gastric emptying in CD rat at 10 mg/kg, ip; format: functional; conditions: Stomach, route intraperitoneal
How it was run: (§2)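 24 h fasted male CD rats dosed ip (vehicle 2 ml/kg), then given rat ghrelin 20 µg/kg iv. BaSO4 meal (75% w/v in 0.5% CMC, 1 ml/100 g) given by gavage. Stomach content weighed at 0 or 60 min and compared with drug-free controls killed at t=0.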

Rattus norvegicus [9] = assay: Inhibition of ghrelin-induced gastric emptying in ip dosed CD rat; format: functional, organism-based; conditions: Stomach; how it was run: as §2
Rattus norvegicus [10] = assay: Inhibition of ghrelin induced food intake in CD rat at 10 mg/kg, ip administered 30 mins prior to icv ghrelin challenge measured after 4 hrs; format: functional; conditions: route intraperitoneal; how it was run: as §1
Mus musculus [11] = assay: Inhibition of ghrelin-induced food intake in fasted C57/BL6N mouse at 10 mg/kg, ip up to 6 hrs; format: functional, organism-based; parameters: dose 10 mg/kg
How it was run: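 Male C57BL/6 mice fasted overnight and dosed ip 10 mg/kg (vehicle 10 ml/kg) 1 h before refeeding. Cumulative food intake recorded after food return.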

[12] = Drug metabolism in rat liver microsomes at 5 uM after 24 hrs; format: ADME, Microsome; conditions: read-out: Drug metabolism
How it was run: (§3)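 Compound at 5 µM incubated 24 h with isolated hepatic microsomal fractions from mouse, rat or human.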

Rattus norvegicus [13] = assay: Inhibition of gastric emptying in CD rat at 3 mg/kg, ip; format: functional; conditions: Stomach, route intraperitoneal
How it was run: (§4)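 24 h fasted male CD rats dosed ip (vehicle 2 ml/kg), no ghrelin. BaSO4 meal (75% w/v in 0.5% CMC, 1 ml/100 g) given by gavage. Rats killed at 0 or 60 min and stomach content weighed. Result expressed relative to the mean content of drug-free controls killed at t=0.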

[14] = Permeability across human Caco2/TC7 cells assessed as compound recovery; format: ADME, cell-based; conditions: Caco-2, read-out: permeability
Mus musculus [15] = assay: Effect of glucose tolerance in fasted C57/BL6N mouse assessed as inhibition of glucose excursion at 30 mg/kg, po administered 30 mins before glucose challenge measured after 20 to 120 mins by IPGTT; format: functional
How it was run: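 Male C57/Bl6N mice fasted 16–18 h, then given 30 mg/kg or vehicle by oral gavage. Fasting glucose read from tail blood 30 min after dosing. Glucose 2 g/kg ip given 30 min later, with glucose measured at 20–120 min. […] calculated by trapezoidal method and expressed as % of vehicle AUC.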

[16] = Drug metabolism in mouse liver microsomes at 5 uM after 24 hrs; format: ADME, Microsome; conditions: read-out: Drug metabolism; how it was run: as §3
Rattus norvegicus [17] = assay: Inhibition of ghrelin-induced gastric emptying in CD rat at 3 mg/kg, ip; format: functional; conditions: Stomach, route intraperitoneal; how it was run: as §2
Rattus norvegicus [18] = assay: Inhibition of ghrelin induced food intake in CD rat at 10 mg/kg, ip administered 30 mins prior to icv ghrelin challenge measured after 3 hrs; format: functional; conditions: route intraperitoneal; how it was run: as §1
[19] = Binding affinity at dopamine receptor at 10 uM
[20] = Binding affinity at opioids receptor at 10 uM
[21] = Binding affinity at adenosine receptor at 10 uM
[22] = Permeability across human Caco2/TC7 cells compound transport; format: ADME, cell-based; conditions: Caco-2, read-out: permeability
[23] = Drug metabolism in human liver microsomes at 5 uM after 24 hrs; format: ADME, Microsome; conditions: read-out: Drug metabolism; how it was run: as §3
P-glycoprotein = assay: P-glycoprotein-mediated efflux ratio of the compound; format: ADME; conditions: not told
Rattus norvegicus [24] = assay: Inhibition of gastric emptying in CD rat at 10 mg/kg, ip; format: functional; conditions: Stomach, route intraperitoneal; how it was run: as §4
[25] = Binding affinity at muscarinic receptor at 10 uM
[26] = Binding affinity at histamine receptor at 10 uM
[27] = Binding affinity at vasopressin receptor at 10 uM
[28] = Binding affinity at receptor at 10 uM
Rattus norvegicus [29] = assay: Inhibition of ghrelin induced food intake in CD rat at 10 mg/kg, ip administered 30 mins prior to icv ghrelin challenge measured after 1 hr; format: functional; conditions: route intraperitoneal; how it was run: as §1

## CN(C)[C@@H]1CCN(CC(=O)NC2(c3ccc(Cl)c(Cl)c3)C(=O)Nc3cc(Cl)cc(Cl)c32)C1 (stereo partly drawn)
[1]
  IC50: 0.025 µM

## CN(C)[C@H]1CCN(CC(=O)NC2(c3ccc(Cl)c(Cl)c3)C(=O)Nc3cc(Cl)cc(Cl)c32)C1 (stereo partly drawn)
[1]
  IC50: 0.11 µM

## CN1CCN(CC(=O)N[C@]2(c3ccc(Cl)cc3)C(=O)Nc3cc(Cl)c(Cl)cc32)CC1
[1]
  IC50: 0.047 µM
[2]
  Ki: 0.249 µM

## CCC1=C(C)CN(C(=O)NCCc2ccc(S(=O)(=O)NC(=O)N[C@H]3CC[C@H](C)CC3)cc2)C1=O
Mus musculus [3]
  inhibition: Active

## Cc1ccc2c(c1Cl)C(NC(=O)CN1CCN(C)CC1)(c1ccc(Cl)cc1)C(=O)N2 (racemic)
[1]
  IC50: 1.16 µM

## Cc1cc2c(cc1Cl)NC(=O)C2(NC(=O)CN1CCN(C)CC1)c1ccc(Cl)cc1 (racemic)
[1]
  IC50: 0.213 µM
[2]
  Ki: 0.392 µM

## Cc1cc2c(cc1Cl)NC(=O)C2(NC(=O)CN1CCN(C)CC1)c1cccc(Cl)c1 (racemic)
[1]
  IC50: 1.18 µM

## Cc1cc2c(cc1Cl)NC(=O)C2(NC(=O)CN1CCN(C)CC1)c1ccccc1Cl (racemic)
[1]
  IC50: > 10 µM

## Cc1cc2c(cc1Cl)NC(=O)C2(NC(=O)CN1CCN(C)CC1)c1ccc(Cl)c(Cl)c1 (racemic)
[1]
  IC50: 0.22 µM
[2]
  Ki: > 1 µM

## Cc1cc2c(cc1Cl)NC(=O)C2(NC(=O)CN1CCN(C)CC1)c1ccc(Cl)cc1Cl (racemic)
[1]
  IC50: > 10 µM

## CCN1CCN(CC(=O)NC2(c3ccc(Cl)cc3)C(=O)Nc3cc(Cl)c(C)cc32)CC1 (racemic)
[1]
  IC50: 0.129 µM
[2]
  Ki: 0.286 µM

## Cc1cc2c(cc1Cl)NC(=O)C2(NC(=O)CN1CCNCC1)c1ccc(Cl)cc1 (racemic)
[1]
  IC50: > 10 µM

## Cc1cc2c(cc1Cl)NC(=O)C2(NC(=O)CN1CCN(Cc2ccccc2)CC1)c1ccc(Cl)cc1 (racemic)
[1]
  IC50: > 10 µM

## Cc1cc2c(cc1Cl)NC(=O)C2(NC(=O)CN1CCN(c2ccncc2)CC1)c1ccc(Cl)cc1 (racemic)
[1]
  IC50: > 10 µM

## CCN1CCN(CC(=O)NC2(c3ccc(Cl)cc3)C(=O)Nc3cc(Cl)c(Cl)cc32)CC1 (racemic)
[1]
  IC50: 0.11 µM
[2]
  Ki: 0.202 µM

## CN(C)CCN(C)CC(=O)NC1(c2ccc(Cl)cc2)C(=O)Nc2cc(Cl)c(Cl)cc21 (racemic)
[1]
  IC50: > 10 µM

## CC1CCN(CC(=O)NC2(c3ccc(Cl)cc3)C(=O)Nc3cc(Cl)c(Cl)cc32)CC1 (racemic)
[1]
  IC50: 2.54 µM

## CN1CCN(CC(=O)NC2(c3ccc(Cl)cc3)C(=O)Nc3cc(Cl)c(Cl)c(Cl)c32)CC1 (racemic)
[1]
  IC50: 0.273 µM

## CN1CCN(CC(=O)NC2(c3ccc(C(C)(C)C)cc3)C(=O)Nc3cc(Cl)c(Cl)cc32)CC1 (single isomer, unassigned; (+))
[1]
  IC50: 1.47 µM

## CCN1CCN(CC(=O)NC2(c3ccc(Cl)c(Cl)c3)C(=O)Nc3cc(Cl)cc(Cl)c32)CC1 (single isomer, unassigned; (+))
Rattus norvegicus [4]
  inhibition in vivo at 10 mg/kg: 60%
Hepatocyte
  CLint: 0.097 mL/h/10⁶ cells
[5]
  Activity: inactive
[6]
  Activity: inactive
[7]
  Activity: inactive
Rattus norvegicus [8]
  inhibition in vivo at 10 mg/kg: 62%
Rattus norvegicus [9]
  inhibition: Dose-dependent effect
Rattus norvegicus [10]
  inhibition in vivo at 10 mg/kg: 53%
Mus musculus [11]
  inhibition: Active
[12]
  metabolised at 24 h, 5 µM: 45%
[1]
  IC50: 0.007 µM
Rattus norvegicus [13]
  inhibition in vivo at 3 mg/kg: 68%
[14]
  recovery: 51.8%
[2]
  Ki: 0.008 µM
Mus musculus [15]
  inhibition in vivo at 30 mg/kg: 32%
[16]
  metabolised at 24 h, 5 µM: 44%
Rattus norvegicus [17]
  inhibition in vivo at 3 mg/kg: 55%
Rattus norvegicus [18]
  inhibition in vivo at 10 mg/kg: 61%
[19]
  Activity: inactive
[20]
  Activity: inactive
[21]
  Activity: inactive
[22]
  Papp: 3.85 nm/s
[23]
  metabolised at 24 h, 5 µM: 41%
P-glycoprotein
  efflux ratio: 6.6
Rattus norvegicus [24]
  inhibition in vivo at 10 mg/kg: 55%
[25]
  Activity: inactive
[26]
  Activity: inactive
[27]
  Activity: inactive
[28]
  Activity: inactive
Rattus norvegicus [29]
  inhibition in vivo at 10 mg/kg: 58%

## C=CCN1CCN(CC(=O)NC2(c3ccc(Cl)c(Cl)c3)C(=O)Nc3cc(Cl)cc(Cl)c32)CC1 (single isomer, unassigned; (+))
[1]
  IC50: 0.038 µM
[2]
  Ki: 0.121 µM

## CN1CCCN(CC(=O)NC2(c3ccc(Cl)c(Cl)c3)C(=O)Nc3cc(Cl)cc(Cl)c32)CC1 (single isomer, unassigned; (+))
[1]
  IC50: 0.064 µM

## CN(C)C1CCN(CC(=O)NC2(c3ccc(Cl)c(Cl)c3)C(=O)Nc3cc(Cl)cc(Cl)c32)CC1 (single isomer, unassigned; (+))
[1]
  IC50: 0.239 µM

## CCN1CCCC(CC(=O)NC2(c3ccc(Cl)c(Cl)c3)C(=O)Nc3cc(Cl)cc(Cl)c32)C1 (single isomer, unassigned; (+))
[1]
  IC50: 0.047 µM

## CCN1CCN(CC(=O)NC2(c3ccc(Cl)c(Cl)c3)C(=O)Nc3cc(Cl)cc(Cl)c32)CC1=O (single isomer, unassigned; (+))
[1]
  IC50: 2.78 µM

## CCN1CCC(CC(=O)NC2(c3ccc(Cl)c(Cl)c3)C(=O)Nc3cc(Cl)cc(Cl)c32)CC1 (single isomer, unassigned; (+))
[1]
  IC50: 0.001 µM
[2]
  Ki: 0.003 µM
P-glycoprotein
  efflux ratio: 58

## CN1CCN(CC(=O)NC2(c3ccc(Cl)cc3)C(=O)Nc3cc(Cl)ccc32)CC1 (single isomer, unassigned; (+))
[1]
  IC50: 0.14 µM

## CN1CCN(CC(=O)NC2(c3ccc(Cl)cc3)C(=O)Nc3c(Cl)cc(Cl)cc32)CC1 (single isomer, unassigned; (+))
[1]
  IC50: 1.39 µM

## CN1CCN(CC(=O)NC2(c3ccc(Cl)c(Cl)c3)C(=O)Nc3cc(Cl)ccc32)CC1 (single isomer, unassigned; (+))
[1]
  IC50: 0.111 µM

## CN1CCN(CC(=O)NC2(c3ccc(Cl)cc3)C(=O)Nc3cc(Cl)cc(Cl)c32)CC1 (single isomer, unassigned; (+))
[1]
  IC50: 0.072 µM
[2]
  Ki: 0.044 µM

## CN1CCN(CC(=O)NC2(c3ccc(Cl)c(Cl)c3)C(=O)Nc3cc(Cl)cc(Cl)c32)CC1 (single isomer, unassigned; (+))
[1]
  IC50: 0.024 µM

## COc1ccc(C2(NC(=O)CN3CCN(C)CC3)C(=O)Nc3cc(Cl)c(Cl)cc32)cc1 (single isomer, unassigned; (+))
[1]
  IC50: 0.7 µM

## Cc1cc2c(cc1Cl)C(NC(=O)CN1CCN(C)CC1)(c1ccc(Cl)cc1)C(=O)N2 (single isomer, unassigned; (+))
[1]
  IC50: 0.251 µM

## COc1ccc(C2(NC(=O)CN3CCN(C)CC3)C(=O)Nc3cc(Cl)c(C)cc32)cc1 (single isomer, unassigned; (+))
[1]
  IC50: 0.525 µM

## CN1CCN(CC(=O)NC2(c3ccc(Cl)cc3)C(=O)Nc3cc(Cl)c(Cl)cc32)CC1 (single isomer, unassigned; (-))
[1]
  IC50: > 10 µM
